Source: PubChem
EP2 modulator – modulates human prostaglandin E2 receptor EP2 signaling; P43116; EP2-expressing cells, cAMP HTRF FRET, PGE2 co-stimulation; induction, % at 25 µM; 260,000 compounds, 0.83% hits; AID 940;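 active = compounds whose cAMP rise, as percent of the full-agonist control response, exceeds 60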;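 also: rat C6 glioma line stably carrying human EP2 under a CMV promoter; the protocol text gives 20 µM as final concentration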
FXIa inh – inhibitors of human coagulation factor XIa | purified FXIa, Boc-Glu-Ala-Arg-AMC fluorogenic substrate | inhibition, % at 5 µM | 220,000 compounds, 0.14% hits | AID 798;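 active = inhibition of at least 40%; inactive = inhibition below 40%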;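 also: fluorescence of freed AMC excited at 355 nm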
hK5 inh – kallikrein 5 (human) inhibition; Q9Y337; recombinant hK5, fluorogenic AMC substrate cleavage; inhibition, % at 5 µM; 210,000 compounds, 0.59% hits; AID 873;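 active = inhibition of 40% or more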
PGE2 EP2 inh – EP2 receptor (human) inhibition | inhibition, % at 25 µM | P43116 | 260,000 compounds, 0.52% hits | C6 glioma cells expressing human EP2, cAMP TR-FRET; cells stimulated with saturating PGE2;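 active = percent inhibition above 40 after rounding to a whole number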;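 also: rat C6 glioma host cells with rolipram phosphodiesterase inhibitor present; the protocol text gives 20 µM as final concentration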
Thrombin inh – blocks human thrombin protease activity; alpha-thrombin, Boc-VPR-AMC fluorogenic substrate cleavage; 220,000 compounds, 0.26% hits; P00734; inhibition, % at 5 µM; AID 1046;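 active = inhibition at or above 40%; inactive = inhibition below 40%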
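Assay system: human alpha-thrombin enzyme. Reagent: Boc-VPR-AMC substrate, 15 µM final. Compound dosing: one concentration per compound, 5 µM, with 0.2% DMSO. Incubation: room-temperature reaction. Technique: AMC fluorescence, 355/460 nm. Measure: % inhibition relative to enzyme controls and enzyme-free blanks.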
FXIIa inh – inhibitors of human coagulation factor XIIa | P00748 | purified FXIIa, Boc-QGR-AMC fluorogenic substrate, 2 h | inhibition, % at 5 µM | 220,000 compounds, 0.3% hits; in the data active = inhibition above about 40%
Target sequence (P00748 20-372 limits assumed): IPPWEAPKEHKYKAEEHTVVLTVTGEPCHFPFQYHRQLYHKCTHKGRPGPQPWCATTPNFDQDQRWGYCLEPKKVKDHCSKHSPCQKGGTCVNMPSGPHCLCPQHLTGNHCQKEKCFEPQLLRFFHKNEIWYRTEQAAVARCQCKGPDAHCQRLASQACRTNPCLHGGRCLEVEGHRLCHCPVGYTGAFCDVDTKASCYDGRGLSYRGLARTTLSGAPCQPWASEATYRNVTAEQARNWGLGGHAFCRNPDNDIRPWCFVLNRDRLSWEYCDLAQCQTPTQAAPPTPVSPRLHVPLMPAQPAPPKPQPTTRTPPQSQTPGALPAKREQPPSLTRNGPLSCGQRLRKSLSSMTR
Target sequence (P00748 373-615 limits assumed): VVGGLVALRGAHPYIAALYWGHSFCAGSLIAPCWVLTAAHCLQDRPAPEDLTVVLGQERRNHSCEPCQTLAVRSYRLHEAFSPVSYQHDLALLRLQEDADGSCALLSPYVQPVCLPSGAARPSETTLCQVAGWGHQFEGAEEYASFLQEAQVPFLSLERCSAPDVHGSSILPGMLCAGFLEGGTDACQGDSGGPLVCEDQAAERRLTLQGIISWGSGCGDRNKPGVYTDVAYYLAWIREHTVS
EP2 cAMP induct – human EP2 receptor cAMP induction, negative in counter-screens | shares compounds with EP2 modulator | C6 glioma EP2 cells, cAMP HTRF induction; plus low (about EC15) PGE2 agonist | calls only at 20 µM (by protocol) | 1,300 compounds, 47% hits | AID 1080;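 active = cAMP induction above 50% in the main assay while under 30% in all four parallel counter assays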;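 also: rat C6 glioma cells stably expressing human EP2 receptor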
A number is an active result; n = inactive; x = no result shown; + = active, no number; ! = not confirmed by another sample. In the library only some 2.1% were active in any assay of this set; here they are far more common.

SMILES	EP2 modulator	FXIa inh	hK5 inh	PGE2 EP2 inh	Thrombin inh	FXIIa inh	EP2 cAMP induct
CCOc1nc(C)cc(C)c1S(=O)(=O)c1ccc(Cl)cc1	81	n	n	n	n	n	+
O=C(CN1C(=O)c2ccccc2C1=O)c1ccccc1	n	n	n	n	n	n	x
CCc1ccc[n+](-c2[nH]c(=O)sc2/C=N/NC([S-])=Nc2ccccc2)c1	n	n	n	n	n	n	x
CC(=O)CSc1nc(-c2cccs2)c(C#N)c(=O)[nH]1	67.6	n	n	n	n	n	n
Cc1nn(C)cc1-c1nc2cnccn2c1NCc1ccc2c(c1)OCO2	n	x	x	x	x	x	x
CCNc1nc(Sc2ccc(C)cc2)cc(C(F)(F)F)n1	n	n	n	n	n	n	x
O=C(CO/N=C/c1ccccc1)N1c2ccccc2Oc2ccccc21	66	n	n	n	n	n	n
O=C(c1ccccc1)C1CN(Cc2ccccc2)CCC1(O)c1ccccc1 (stereo unspecified)	76	n	n	n	n	n	n
O=C(O)c1ccc(N2C(=O)/C(=C/C=C/c3ccccc3)SC2=S)cc1	80	n	n	n	n	n	+
O=C(Nc1ccccc1N1CCOCC1)c1ccc2ccccc2n1	70	n	n	n	n	n	+
COc1ccc(CCN(Cc2nc(-c3ccccc3)no2)Cc2nc(-c3ccccc3)no2)cc1OC	n	n	n	n	n	n	n
COc1cccc(-n2c(CCn3nc(C)c([N+](=O)[O-])c3C)n[nH]c2=S)c1	n	n	n	n	n	n	x
CCCN(CCC)C(C)C(=O)NCC1(c2ccccc2)CCCC1 (stereo unspecified)	74	n	n	n	n	n	+
COC(=O)c1cc2sccc2n1Cc1nc(-c2ccc(Cl)cc2)oc1C	n	n	n	n	n	n	x
O=C(C1CCCCC1)N1CCC(n2nc(-c3cccs3)ccc2=O)CC1	n	x	x	x	x	x	x
C=CCn1c(SCC(=O)NCCc2ccccc2)nnc1C(C)NC(=O)c1cccs1 (stereo unspecified)	n	n	n	n	n	n	x
COc1ccc(C2(NC(=O)CN3Cc4ccccc4C3=O)CCCCC2)cc1	n	x	x	n	x	x	x
COC(=O)c1ccc(-c2ccco2)n1Cc1cccc(C)c1	77.5	n	n	n	n	n	+
CCC1C/C(=C/c2ccco2)C(=O)/C(=C/c2ccco2)C1 (stereo unspecified)	68	n	n	n	n	n	n
